Measured values: ChEMBL document CHEMBL1132244, “Benzodiazepine receptor ligands. 4. Synthesis and pharmacological evaluation of 3-heteroaryl-8-chloropyrazolo[5,1-c][1,2,4] benzotriazine 5-oxides” (J Med Chem, 1999)

Tests used:
[1] = target: GABA-A receptor; anion channel; assay: Displacement of [3H]Ro-151788 from GABA-A benzodiazepine receptor of bovine brain membranes; format: cell membranes, Bos taurus
Outline: (§1)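 Washed bovine cerebral cortex membranes, with endogenous GABA removed by Triton X-100/37 °C washes, incubated with ~0.2 nM [3H]Ro15-1788 (Kd 0.60 nM) in 50 mM Tris-citrate pH 7.4 for 90 min at 0 °C, then filtered. Nonspecific binding defined with 10 μM diazepam. Screening at 10 μM; Ki from IC50 by Cheng–Prusoff; five determinations, mean ± SEM.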

Mus musculus [2] = assay: Antianxiety activity was measured based on light/dark box thus calculated % time in light of mice at 10 mg/kg dose; format: functional
Outline: (§2)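 Male Swiss-Webster mice, 22–26 g, dosed orally with drug or 1% CMC vehicle (10 mL/kg), placed 30 min later in the centre of the lit side of a two-compartment light/dark box (60-W bulb 400 mm above the white floor). Time in the lit side and number of crossings counted over 5 min. Student's t-test.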

Mus musculus [3] = assay: Antianxiety activity was measured based on light/dark box thus calculated no of crosses of mice at 3 mg/kg dose; format: functional; outline: as §2
Mus musculus [4] = assay: (§3) Anticonvulsant activity against MES-induced hindlimb extension at 100 mg/kg dose; format: organism-based; set-up: dose 100 mg/kg; conditions: in vivo
Outline: (§4)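 Male Swiss-Webster mice (22–26 g) received drug in 1% CMC (10 mL/kg) 30 min before maximal electroshock through transcorneal electrodes (40 mA, 50 Hz, 0.2 s). The end point was tonic hindlimb extension, and lethality was also noted. The incidence of non-convulsing mice was analysed by χ² test.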

[5] = target: T1, GABA-A receptor; anion channel (Bos taurus) (UniProt P10063+P08220+P20237+P08219+P10064+P22300); assay: Percentage inhibition of [3H]Ro-151788 binding to GABA-A benzodiazepine receptor in bovine brain membrane at 10 uM; format: cell membranes; outline: as §1
Mus musculus [6] = assay: Anticonvulsant activity against PTZ induced atacks at 100 mg/kg dose; format: functional
Mus musculus [7] = assay: Antianxiety activity was measured based on light/dark box thus calculated % time in light of mice at 3 mg/kg dose; format: functional; outline: as §2
Mus musculus [8] = assay: as §3; format: functional
Mus musculus [9] = assay: Antianxiety activity was measured based on light/dark box thus calculated no of crosses of mice at 30 mg/kg dose; format: functional; outline: as §2
Mus musculus [10] = assay: (§5) Anticonvulsant activity against MES-induced hindlimb extension at 300 mg/kg dose; format: functional
[11] = target: T1, GABA-A receptor; anion channel (Bos taurus); assay: The GABA ratio (GR) = IC50 compound + 10 uM GABA, performed in five independent experiments was calculated for the compound.; format: protein-complex assay
Outline: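 [3H]Ro15-1788 displacement from GABA-depleted bovine cortex membranes (0.2 nM ligand, 90 min, 0 °C, Tris-citrate pH 7.4). IC50 measured without and with 10 μM GABA and the ratio taken; five independent experiments.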

Mus musculus [12] = assay: as §5; format: ADME, organism-based; set-up: dose 300 mg/kg; conditions: in vivo; outline: as §4
Mus musculus [13] = assay: Muscle relaxant effect measured by rotarod test at 300 mg/Kg dose in mice; format: functional
Outline: (§6)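 Motor coordination on the rota rod in male Swiss-Webster mice (22–26 g) after oral dosing in 1% CMC (10 mL/kg), tested 30 min post-dose. Student's t-test.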

Mus musculus [14] = assay: (§7) Anticonvulsant activity against MES-induced hindlimb extension at 30 mg/kg dose; format: functional
Mus musculus [15] = assay: Anticonvulsant activity against PTZ induced atacks at 30 mg/kg dose; format: functional
Mus musculus [16] = assay: Antianxiety activity was measured based on light/dark box thus calculated % time in light of mice at 100 mg/kg dose; format: functional; outline: as §2
Mus musculus [17] = assay: Antianxiety activity was measured based on light/dark box thus calculated no of crosses of mice at 100 mg/kg dose; format: functional; outline: as §2
Mus musculus [18] = assay: Antianxiety activity was measured based on light/dark box thus calculated % time in light of mice at 30 mg/kg dose; format: functional; outline: as §2
Mus musculus [19] = assay: as §7; format: ADME, organism-based; set-up: dose 30 mg/kg; conditions: in vivo; outline: as §4
Mus musculus [20] = assay: Antianxiety activity was measured based on light/dark box thus calculated no of crosses of mice at 10 mg/kg dose; format: functional; outline: as §2
Mus musculus [21] = assay: Muscle relaxant effect measured by rotarod test at 100 mg/Kg dose in mice; format: functional; outline: as §6
Mus musculus [22] = assay: Muscle relaxant effect measured by rotarod test at 30 mg/Kg dose in mice; format: functional; outline: as §6
Mus musculus [23] = assay: Anticonvulsant activity against PTZ induced atacks at 300 mg/kg dose; format: functional
Mus musculus [24] = assay: Anticonvulsant activity against PTZ induced attacks at 10 mg/kg dose; format: functional
Mus musculus [25] = assay: Muscle relaxant effect measured by rotarod test at 10 mg/Kg dose in mice; format: functional; outline: as §6
Mus musculus [26] = assay: (§8) Anticonvulsant activity against MES-induced hindlimb extension at 10 mg/kg dose; format: functional
Mus musculus [27] = assay: as §8; format: ADME, organism-based; set-up: dose 10 mg/kg; conditions: in vivo; outline: as §4
[28] = target: T1, GABA-A receptor; anion channel (Bos taurus); assay: Percentage inhibition of [3H]Ro-151788 binding to GABA-A central benzodiazepine receptor in bovine brain membrane at 10 uM; format: cell membranes; outline: as §1
Mus musculus [29] = assay: Muscle relaxant effect in rotarod test at 100 mg/kg 13c and 1 mg/kg Diazepam; format: functional
Mus musculus [30] = assay: Anticonvulsant activity against PTZ induced seizures in mice at 100 mg/kg dose with 0.3 mg/kg Diazepam; format: functional
Mus musculus [31] = assay: Antianxiolytic activity in mice as no of crosses on light/dark box at 100 mg/kg 13c and 1 mg/kg Diazepam; format: functional
Mus musculus [32] = assay: Antianxiolytic activity in mice as percent time in light of light/dark box at 100 mg/kg 13c and 1 mg/kg Diazepam; format: functional
Mus musculus [33] = assay: Anticonvulsant activity against PTZ induced seizures at 100 mg/kg dose with 1 mg/kg Diazepam; format: functional
Mus musculus [34] = assay: Muscle relaxant effect in rotarod test at 100 mg/kg 13c and 0.3 mg/kg Diazepam; format: functional
Mus musculus [35] = species on record: Mus musculus; assay: Antianxiety activity was measured based on light/dark box thus calculated no of crosses of mice; format: functional
Mus musculus [36] = species on record: Mus musculus; assay: Antianxiety activity was measured based on light/dark box thus calculated % time in light of mice; format: functional
Mus musculus [37] = species on record: Mus musculus; assay: Anticonvulsant activity against PTZ induced atacks; format: functional
Outline: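 Male Swiss-Webster mice (22–26 g) received drug in 1% CMC (10 mL/kg) 30 min before the test, or flumazenil 40 min before. Pentylenetetrazole was then given at 75 mg/kg sc, and generalized tonic-clonic seizures were scored over the following 30 min. The incidence of non-convulsing mice was analysed by χ² test.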

Mus musculus [38] = species on record: Mus musculus; assay: Muscle relaxant effect measured by rotarod test; format: functional

## [O-][n+]1nc2c(-c3cccs3)cnn2c2cc(Cl)ccc21
[1]
  Ki: 0.0103 µM
Mus musculus [2]
  Time in flight: 122.2%
Mus musculus [3]
  No. of crosses: 15
Mus musculus [4]
  Lethality: 20%
[5]
  inhibition: 82%
Mus musculus [6]
  Atttacks: 16.6%
Mus musculus [7]
  Time in flight: 88.9%
Mus musculus [8]
  Extension: 0%
Mus musculus [9]
  No. of crosses: 17.6
Mus musculus [10]
  Extension: 0%
[11]
  GR: 1.54
Mus musculus [12]
  Lethality: 8.3%
Mus musculus [13]
  No. of falls: 0.2
Mus musculus [14]
  Extension: 0%
Mus musculus [15]
  Atttacks: 10%
Mus musculus [16]
  Time in flight: 114.5%
Mus musculus [17]
  No. of crosses: 18.4
Mus musculus [18]
  Time in flight: 11.5%
Mus musculus [19]
  Lethality: 18.2%
Mus musculus [20]
  No. of crosses: 20
Mus musculus [21]
  No. of falls: 0.08
Mus musculus [22]
  No. of falls: 0
Mus musculus [23]
  Atttacks: 12.5%

## [O-][n+]1nc2c(-c3ccsc3)cnn2c2cc(Cl)ccc21
Mus musculus [24]
  Atttacks: 18.2%
[1]
  Ki: 0.0363 µM
Mus musculus [2]
  Time in flight: 94.2%
Mus musculus [25]
  No. of falls: 0.43
Mus musculus [26]
  Extension: 14.3%
Mus musculus [4]
  Lethality: 18.2%
[5]
  inhibition: 100%
Mus musculus [6]
  Atttacks: 46.1%
Mus musculus [8]
  Extension: 27.3%
Mus musculus [9]
  No. of crosses: 19
[11]
  GR: 1.23
Mus musculus [14]
  Extension: 33.3%
Mus musculus [15]
  Atttacks: 61.5%
Mus musculus [16]
  Time in flight: 107.4%
Mus musculus [27]
  Lethality: 28.6%
Mus musculus [17]
  No. of crosses: 15.3
Mus musculus [18]
  Time in flight: 104.3%
Mus musculus [19]
  Lethality: 22.2%
Mus musculus [20]
  No. of crosses: 16.3
Mus musculus [21]
  No. of falls: 0.15
Mus musculus [22]
  No. of falls: 0.08

## Clc1ccc2nnc3c(-c4cccs4)cnn3c2c1
[28]
  inhibition: 66%

## Cc1nc(-c2cnn3c2n[n+]([O-])c2ccc(Cl)cc23)nn1C
[5]
  inhibition: 0%

## [O-][n+]1nc2c(-n3cccc3)cnn2c2cc(Cl)ccc21
[1]
  Ki: 0.0615 µM
[5]
  inhibition: 87.5%
[11]
  GR: 1.24

## O=C(N/C=N/O)c1cnn2c1n[n+]([O-])c1ccc(Cl)cc12
[5]
  inhibition: 0%

## CN1C(=O)CN=C(c2ccccc2)c2cc(Cl)ccc21.[O-][n+]1nc2c(-c3cccs3)cnn2c2cc(Cl)ccc21
Mus musculus [29]
  No. of falls: 0.17
Mus musculus [30]
  Atttacks: 50%
Mus musculus [31]
  No. of crosses: 26.6
Mus musculus [32]
  Time in flight: 130.9%
Mus musculus [33]
  Atttacks: 100%
Mus musculus [34]
  No. of falls: 0.5

## [O-][n+]1nc2c(-c3cnoc3)cnn2c2cc(Cl)ccc21
[5]
  inhibition: 66%

## CCOC(=O)c1ncn2c1CN(C)C(=O)c1cc(F)ccc1-2 [FLUMAZENIL]
Mus musculus [35]
  No. of crosses: 15.2
Mus musculus [36]
  Time in flight: 114.8%
Mus musculus [37]
  Attacks: 0%
Mus musculus [38]
  No. of falls: 0.4

## CC(C)(C)OC(=O)Nc1cnn2c1n[n+]([O-])c1ccc(Cl)cc12
[5]
  inhibition: 0%

## O=CNC(=O)c1cnn2c1n[n+]([O-])c1ccc(Cl)cc12
[1]
  Ki: 0.844 µM
[5]
  inhibition: 85.5%
[11]
  Ratio: 2.07
